Test results as given in paper PMC5652008 (EBioMedicine, 2017).
Marks after values point to notes of the source that are not given here. Square brackets hold non-standard residues; d marks the D form. Peptide text beside a SMILES is read from it. * marks the point of attachment. Succinyl(4-O-cholesteryl) = CC(C)CCC[C@@H](C)[C@H]1CC[C@H]2[C@@H]3CC=C4C[C@@H](OC(=O)CCC(=O)*)CC[C@]4(C)[C@H]3CC[C@]12C; Sta = CC(C)C[C@H](N)[C@@H](O)CC(=O)O; Palmitoyl = CCCCCCCCCCCCCCCC(=O)*

Tests used:
BACE1 [1] = molecular target: T1, BACE1 (Homo sapiens, UniProt P56817); test: Cell-based Aβ lowering IC50 assay; conditions: for Aβ40 production inhibition in HEK293 APP cells: 16 h / overnight incubation
T1 sequence (P56817 46-501): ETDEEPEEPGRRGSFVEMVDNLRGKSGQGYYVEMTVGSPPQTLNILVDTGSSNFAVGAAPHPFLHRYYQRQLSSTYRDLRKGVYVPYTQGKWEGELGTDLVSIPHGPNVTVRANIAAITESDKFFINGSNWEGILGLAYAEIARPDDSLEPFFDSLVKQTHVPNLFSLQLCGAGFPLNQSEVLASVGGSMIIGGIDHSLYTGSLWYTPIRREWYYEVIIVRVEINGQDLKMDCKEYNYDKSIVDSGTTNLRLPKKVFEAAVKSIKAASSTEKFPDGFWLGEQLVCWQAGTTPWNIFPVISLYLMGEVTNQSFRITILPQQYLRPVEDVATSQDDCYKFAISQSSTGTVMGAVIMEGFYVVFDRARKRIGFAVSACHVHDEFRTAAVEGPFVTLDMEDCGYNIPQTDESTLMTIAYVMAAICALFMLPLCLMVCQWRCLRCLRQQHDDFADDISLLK
Method in brief: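 Test compounds, free or Brain Shuttle-coupled, added in serial dilutions to HEK293 cells stably expressing wild-type human APP695, grown in Iscove's medium with 10% FBS to ~80% confluency. Construct dilution buffers served as control. Overnight at 37 °C, 5% CO2. Supernatant Aβ40 read by AlphaLISA: acceptor beads 1 h, then streptavidin donor beads 30 min, both at RT; emission at 615 nm. Compared with vehicle-treated cells; mean ± SEM.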

Thermodynamic = format: physicochemical; conditions: phosphate buffer
Method in brief: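 Equilibrium solubility measured in 0.05 M phosphate buffer, pH 6.5.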

[2] = system: Aβ production in human stem-cell derived neurons; test: Human neural stem cell-based Aβ40 inhibition assay; conditions: 48 h incubation
Method in brief: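 Neurons differentiated from SB-AD3 human iPSCs (healthy adult donor fibroblasts) via embryoid bodies and dual SMAD inhibition. Doses 0.128–10,000 nM (three independent differentiations) or 0.001024–80 nM (one differentiation), two technical replicates per dose. Vehicle was histidine/NaCl/1.3 mM hydroxypropyl-β-cyclodextrin for peptides and DMSO for small molecules. Aβ40 read by AlphaLISA at 615 nm, compared with vehicle-treated cells; means ± SEM.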

plasma Aβ = test: Plasma Aβ40 after single i.v. dose in mice; format: in vivo, C57BL/6 J mice; conditions: 5 h post dose
Method in brief: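 Nine-week-old female mice received one i.v. injection of test compound at 0.003–3 mg/kg, with the buffer alone as vehicle control; three animals per group. Under anaesthesia, blood was collected into EDTA tubes, spun 8 min at 1600 × g, and plasma diluted 1:10 in 0.2% diethanolamine before solid-phase extraction.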

BACE1 [3] = molecular target: T1, BACE1; test: SPR binding assay on immobilized BACE1
Method in brief: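 SPR at 18 °C in the immobilization buffer. Peptide titrations used 2-fold dilution steps, run either as single-cycle kinetics (5 concentrations) or multi-cycle kinetics (10 concentrations). Two protein surfaces and an activated/deactivated CM5 reference surface were measured in parallel on one sensor.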

[4] = pH 6.5, Solubility pH 6.5, Table 1, phosphate buffer 0.05 M

With “Ac-YPYFLPISAK-NH2 [Pep#6, Ac-Tyr-Pro-Tyr-Phe-Leu-Pro-Ile-Ser-Ala-Lys-NH2, reference compound]” the IC50 (BACE1 [1]) was > 40000 nM.
With CC(C)CCC[C@@H](C)[C@H]1CC[C@H]2[C@@H]3CC=C4C[C@@H](OC(=O)CCC(=O)NCCCC[C@H](NC(=O)[C@H]5CCCN5C(=O)[C@H](CCC(=O)O)NC(=O)[C@H](C)NC(=O)[C@@H](NC(=O)C[C@H](O)[C@H](CC(C)C)NC(=O)[C@H](CC(N)=O)NC(=O)[C@@H](NC(=O)[C@@H](N)CCC(=O)O)C(C)C)C(C)C)C(N)=O)CC[C@]4(C)[C@H]3CC[C@]12C [Pep#3, Glu-Val-Asn-Sta-Val-Ala-Glu-DPro-Lys(ε-Chol'ester’)-NH2] (H-EVN[Sta]VAE[dP]K(Succinyl(4-O-cholesteryl))-NH2; N-terminus assumed) the IC50 (BACE1 [1]) was 0.4 nM and the solubility thermodynamic (Thermodynamic; pH 6.5) was > 3000 µg/mL.
For CC[C@H](C)[C@H](NC(=O)[C@H](Cc1ccccc1)NC(=O)[C@H](Cc1ccc(O)cc1)NC(=O)[C@@H]1CCCN1C(=O)[C@@H](N)Cc1ccc(O)cc1)C(=O)N1CCC[C@H]1C(=O)N[C@@H](CC(C)C)C(=O)NCC(=O)NCC(=O)NCC(=O)N[C@@H](CCC(=O)O)C(=O)N[C@H](C(=O)N[C@@H](CC(N)=O)C(=O)N[C@@H](CC(C)C)[C@@H](O)CC(=O)N[C@H](C(=O)N[C@@H](C)C(=O)N[C@@H](CCC(=O)O)C(=O)N1CCC[C@@H]1C(=O)N[C@@H](CCCCNC(=O)CCC(=O)O[C@H]1CC[C@@]2(C)C(=CC[C@H]3[C@@H]4CC[C@H]([C@H](C)CCCC(C)C)[C@@]4(C)CC[C@@H]32)C1)C(N)=O)C(C)C)C(C)C [Pep#7, Tyr-Pro-Tyr-Phe-Ile-Pro-Leu-Gly-Gly-Gly-Glu-Val-Asn-Sta-Val-Ala-Glu-DPro-Lys(Chol'ester’)-NH2], the solubility thermodynamic (Thermodynamic; [4]) was < 1 µg/mL.
In the case of CCCCCCCCCCCCCCCC(=O)NCCCC[C@H](NC(=O)[C@H]1CCCN1C(=O)[C@H](CCC(=O)O)NC(=O)[C@H](C)NC(=O)[C@@H](NC(=O)C[C@H](O)[C@H](CC(C)C)NC(=O)[C@H](CC(N)=O)NC(=O)[C@@H](NC(=O)[C@@H](N)CCC(=O)O)C(C)C)C(C)C)C(N)=O [Pep#4, Glu-Val-Asn-Sta-Val-Ala-Glu-DPro-Lys(ε-Palmitoyl)-NH2] (H-EVN[Sta]VAE[dP]K(Palmitoyl)-NH2; N-terminus assumed), the IC50 (BACE1 [1]) is reported as 6 nM and the solubility thermodynamic (Thermodynamic; pH 6.5) is reported as < 1 µg/mL.
With CCCCCCCCCCCCCCCC(=O)NCCCC[C@H](NC(=O)[C@H]1CCCN1C(=O)[C@H](CCC(=O)O)NC(=O)[C@H](C)NC(=O)[C@@H](NC(=O)C[C@H](O)[C@H](CC(C)C)NC(=O)[C@H](CC(N)=O)NC(=O)[C@@H](NC(=O)[C@H](CCC(=O)O)NC(=O)CNC(=O)[C@@H](CCCCN)NC(=O)CNC(=O)[C@H](CC(C)C)NC(=O)[C@@H]1CCCN1C(=O)[C@@H](NC(=O)[C@H](Cc1ccccc1)NC(=O)[C@H](CCCCN)NC(=O)[C@@H]1CCCN1C(=O)[C@H](Cc1ccc(O)cc1)NC(=O)CNC(=O)CNC(=O)CN)[C@@H](C)CC)C(C)C)C(C)C)C(N)=O [Pep#15, Gly-Gly-Gly-Tyr-Pro-Lys-Phe-Ile-Pro-Leu-Gly-DLys-Gly-Glu-Val-Asn-Sta-Val-Ala-Glu-DPro-Lys(Palmitoyl)-NH2] (H-GGGYPKFIPLG[dK]GEVN[Sta]VAE[dP]K(Palmitoyl)-NH2; N-terminus assumed) the “Aβ40 production inhibition in HEK293 APP cells” value (BACE1 [1]) was “blocked production of Aβ40”, the “Aβ production inhibition in human stem-cell derived neurons” value [2] was “able to reduce the Aβ production” and the “Plasma Aβ40 inhibition” value (plasma Aβ; 0.003-3 mg/kg i.v., uncoupled peptides) was “Dose-dependent inhibition”. The “Plasma Aβ level reduction” value (plasma Aβ; 3 mg/kg i.v., uncoupled peptide) was 50%.
For CC[C@H](C)[C@H](NC(=O)[C@H](Cc1ccccc1)NC(=O)[C@H](Cc1ccc(O)cc1)NC(=O)[C@@H]1CCCN1C(=O)[C@@H](N)Cc1ccc(O)cc1)C(=O)N1CCC[C@H]1C(=O)N[C@H](CCCCN)C(=O)NCC(=O)N[C@H](CCCCN)C(=O)NCC(=O)N[C@@H](CCC(=O)O)C(=O)N[C@H](C(=O)N[C@@H](CC(N)=O)C(=O)N[C@@H](CC(C)C)[C@@H](O)CC(=O)N[C@H](C(=O)N[C@@H](C)C(=O)N[C@@H](CCC(=O)O)C(=O)N1CCC[C@@H]1C(=O)N[C@@H](CCCCNC(=O)CCC(=O)O[C@H]1CC[C@@]2(C)C(=CC[C@H]3[C@@H]4CC[C@H]([C@H](C)CCCC(C)C)[C@@]4(C)CC[C@@H]32)C1)C(N)=O)C(C)C)C(C)C [Pep#9, Tyr-Pro-Tyr-Phe-Ile-Pro-DLys-Gly-DLys-Gly-Glu-Val-Asn-Sta-Val-Ala-Glu-DPro-Lys(Chol'ester’)-NH2], the solubility thermodynamic (Thermodynamic; [4]) was > 718 µg/mL.
For CC[C@H](C)[C@H](NC(=O)[C@H](Cc1ccccc1)NC(=O)[C@H](Cc1ccc(O)cc1)NC(=O)[C@@H]1CCCN1C(=O)[C@H](Cc1ccc(O)cc1)NC(=O)CNC(=O)CNC(=O)CN)C(=O)N1CCC[C@H]1C(=O)N[C@H](CCCCN)C(=O)NCC(=O)N[C@H](CCCCN)C(=O)NCC(=O)N[C@@H](CCC(=O)O)C(=O)N[C@H](C(=O)N[C@@H](CC(N)=O)C(=O)N[C@@H](CC(C)C)[C@@H](O)CC(=O)N[C@H](C(=O)N[C@@H](C)C(=O)N[C@@H](CCC(=O)O)C(=O)N1CCC[C@@H]1C(N)=O)C(C)C)C(C)C [Pep#16, Gly-Gly-Gly-Tyr-Pro-Tyr-Phe-Ile-Pro-DLys-Gly-DLys-Gly-Glu-Val-Asn-Sta-Val-Ala-Glu-DPro-NH2] (H-GGGYPYFIP[dK]G[dK]GEVN[Sta]VAE[dP]-NH2; N-terminus assumed), the “Aβ40 production inhibition in HEK293 APP cells” value (BACE1 [1]) was “blocked production of Aβ40” and the “Aβ production inhibition in human stem-cell derived neurons” value [2] was “able to reduce the Aβ production”.
In the case of CC[C@H](C)[C@H](NC(=O)[C@H](Cc1ccccc1)NC(=O)[C@H](Cc1ccc(O)cc1)NC(=O)[C@@H]1CCCN1C(=O)[C@@H](N)Cc1ccc(O)cc1)C(=O)N1CCC[C@H]1C(=O)N[C@@H](C)C(=O)NCC(=O)N[C@H](CCCCN)C(=O)NCC(=O)N[C@@H](CCC(=O)O)C(=O)N[C@H](C(=O)N[C@@H](CC(N)=O)C(=O)N[C@@H](CC(C)C)[C@@H](O)CC(=O)N[C@H](C(=O)N[C@@H](C)C(=O)N[C@@H](CCC(=O)O)C(=O)N1CCC[C@@H]1C(=O)N[C@@H](CCCCNC(=O)CCC(=O)O[C@H]1CC[C@@]2(C)C(=CC[C@H]3[C@@H]4CC[C@H]([C@H](C)CCCC(C)C)[C@@]4(C)CC[C@@H]32)C1)C(N)=O)C(C)C)C(C)C [Pep#10, Tyr-Pro-Tyr-Phe-Ile-Pro-Ala-Gly-DLys-Gly-Glu-Val-Asn-Sta-Val-Ala-Glu-DPro-Lys(Chol'ester’)-NH2] (H-YPYFIPAG[dK]GEVN[Sta]VAE[dP]K(Succinyl(4-O-cholesteryl))-NH2; N-terminus assumed), the solubility thermodynamic (Thermodynamic; pH 6.5) is reported as > 2450 µg/mL.
In the case of CC[C@H](C)[C@H](NC(=O)[C@H](Cc1ccccc1)NC(=O)[C@H](Cc1ccc(O)cc1)NC(=O)[C@@H]1CCCN1C(=O)[C@@H](N)Cc1ccc(O)cc1)C(=O)N1CCC[C@H]1C(=O)N[C@H](CCCCN)C(=O)NCC(=O)N[C@H](CCCCN)C(=O)NCC(=O)N[C@@H](CCC(=O)O)C(=O)N[C@H](C(=O)N[C@@H](CC(N)=O)C(=O)N[C@@H](CC(C)C)[C@@H](O)CC(=O)N[C@H](C(=O)N[C@@H](C)C(=O)N[C@@H](CCC(=O)O)C(=O)N1CCC[C@@H]1C(N)=O)C(C)C)C(C)C [Pep#12, Tyr-Pro-Tyr-Phe-Ile-Pro-DLys-Gly-DLys-Gly-Glu-Val-Asn-Sta-Val-Ala-Glu-DPro-NH2], the kon (BACE1 [3]; BACE1 surface, 18 °C, pH 4.5) is reported as 1.1–1.3·10^5 1/Ms and the “Selectivity for BACE1” value (BACE1 [3]; ratio KD(BACE2)/KD(BACE1)) is reported as > 15 ^a.
For CC[C@H](C)[C@H](NC(=O)[C@H](Cc1ccccc1)NC(=O)[C@H](Cc1ccc(O)cc1)NC(=O)[C@@H]1CCCN1C(=O)[C@H](Cc1ccc(O)cc1)NC(C)=O)C(=O)N1CCC[C@H]1C(=O)N[C@@H](CC(C)C)C(N)=O [Pep#5, Ac-Tyr-Pro-Tyr-Phe-Ile-Pro-Leu-NH2], the IC50 (BACE1 [1]) was > 40000 nM.
With CC(C)C[C@H](NC(=O)[C@H](CC(N)=O)NC(=O)[C@@H](NC(=O)[C@@H](N)CCC(=O)O)C(C)C)[C@@H](O)CC(=O)N[C@H](C(=O)N[C@@H](C)C(=O)N[C@@H](CCC(=O)O)C(=O)N1CCC[C@@H]1C(=O)N[C@@H](CCCCN)C(N)=O)C(C)C [Pep#2, Glu-Val-Asn-Sta-Val-Ala-Glu-DPro-Lys-NH2] (H-EVN[Sta]VAE[dP]K-NH2; N-terminus assumed) the IC50 (BACE1 [1]) was > 40000 nM.
